16 molecules from ChEMBL document CHEMBL1151758, “Synthesis of polyfluoro ketones for selective inhibition of human phospholipase A2 enzymes” (J Med Chem, 2008) can be followed below.

Bounds are passed on as bounds.

The target in experiment [1] is T1, 85/88 kDa calcium-independent phospholipase A2 (Homo sapiens) (UniProt O60733).
T1 sequence (whole entry): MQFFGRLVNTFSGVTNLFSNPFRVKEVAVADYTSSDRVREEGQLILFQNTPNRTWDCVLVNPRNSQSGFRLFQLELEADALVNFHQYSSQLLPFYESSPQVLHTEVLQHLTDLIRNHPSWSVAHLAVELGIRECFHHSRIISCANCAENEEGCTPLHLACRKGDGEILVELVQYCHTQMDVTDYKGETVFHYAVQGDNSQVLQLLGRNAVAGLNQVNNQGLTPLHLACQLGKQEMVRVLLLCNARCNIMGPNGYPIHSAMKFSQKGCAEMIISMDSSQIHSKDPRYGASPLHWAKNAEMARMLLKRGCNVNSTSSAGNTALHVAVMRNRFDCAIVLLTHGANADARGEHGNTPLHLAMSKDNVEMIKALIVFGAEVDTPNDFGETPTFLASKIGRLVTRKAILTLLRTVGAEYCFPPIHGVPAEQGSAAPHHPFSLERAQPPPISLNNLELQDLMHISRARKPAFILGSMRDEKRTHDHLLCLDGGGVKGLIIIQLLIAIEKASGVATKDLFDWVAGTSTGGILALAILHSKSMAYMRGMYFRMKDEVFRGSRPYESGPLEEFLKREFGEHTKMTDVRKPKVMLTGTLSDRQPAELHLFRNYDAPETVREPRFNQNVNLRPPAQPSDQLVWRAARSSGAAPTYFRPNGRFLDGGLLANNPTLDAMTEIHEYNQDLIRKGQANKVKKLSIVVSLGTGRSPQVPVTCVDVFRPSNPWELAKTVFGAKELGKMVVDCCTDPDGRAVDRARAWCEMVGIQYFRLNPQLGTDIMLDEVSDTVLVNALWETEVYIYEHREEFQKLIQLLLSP
The experiment in a line: Inhibition of human group 6A iPLA2 at 0.091 mol fraction by mixed micelle-based assay. The method in brief:
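Modified Dole assay. Buffer: 200 mM HEPES pH 7.0, 1 mM ATP, 2 mM DTT, 0.1 mg/ml BSA. Percent inhibition read with inhibitor at 0.091 mole fraction of the total substrate interface.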

Experiment [2] deals with T1, 85/88 kDa calcium-independent phospholipase A2 (Homo sapiens). The experiment in a line: Inhibition of human group 6A iPLA2 by mixed micelle-based assay. The method in brief:
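Modified Dole assay. Buffer: 200 mM HEPES pH 7.0, 1 mM ATP, 2 mM DTT, 0.1 mg/ml BSA. XI(50) is the inhibitor mole fraction in the total interface causing 50% inhibition. It was estimated for compounds exceeding 90% inhibition at 0.091 mole fraction.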

The target in experiment [3] is T2, Phospholipase A2 group V (Homo sapiens) (UniProt P39877).
T2 sequence (whole entry): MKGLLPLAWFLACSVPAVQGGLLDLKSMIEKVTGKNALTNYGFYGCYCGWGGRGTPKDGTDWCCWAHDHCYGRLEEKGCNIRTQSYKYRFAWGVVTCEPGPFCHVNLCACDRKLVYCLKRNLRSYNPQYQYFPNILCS
The experiment in a line: Inhibition of human group 5 sPLA2 at 0.091 mol fraction by mixed micelle-based assay. The procedure, abridged: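 Modified Dole assay. Inhibitor present at 0.091 mole fraction of the total substrate interface; percent inhibition recorded.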

Experiment [4] addresses T3, Cytosolic phospholipase A2 (Homo sapiens) (UniProt P47712).
T3 sequence (whole entry): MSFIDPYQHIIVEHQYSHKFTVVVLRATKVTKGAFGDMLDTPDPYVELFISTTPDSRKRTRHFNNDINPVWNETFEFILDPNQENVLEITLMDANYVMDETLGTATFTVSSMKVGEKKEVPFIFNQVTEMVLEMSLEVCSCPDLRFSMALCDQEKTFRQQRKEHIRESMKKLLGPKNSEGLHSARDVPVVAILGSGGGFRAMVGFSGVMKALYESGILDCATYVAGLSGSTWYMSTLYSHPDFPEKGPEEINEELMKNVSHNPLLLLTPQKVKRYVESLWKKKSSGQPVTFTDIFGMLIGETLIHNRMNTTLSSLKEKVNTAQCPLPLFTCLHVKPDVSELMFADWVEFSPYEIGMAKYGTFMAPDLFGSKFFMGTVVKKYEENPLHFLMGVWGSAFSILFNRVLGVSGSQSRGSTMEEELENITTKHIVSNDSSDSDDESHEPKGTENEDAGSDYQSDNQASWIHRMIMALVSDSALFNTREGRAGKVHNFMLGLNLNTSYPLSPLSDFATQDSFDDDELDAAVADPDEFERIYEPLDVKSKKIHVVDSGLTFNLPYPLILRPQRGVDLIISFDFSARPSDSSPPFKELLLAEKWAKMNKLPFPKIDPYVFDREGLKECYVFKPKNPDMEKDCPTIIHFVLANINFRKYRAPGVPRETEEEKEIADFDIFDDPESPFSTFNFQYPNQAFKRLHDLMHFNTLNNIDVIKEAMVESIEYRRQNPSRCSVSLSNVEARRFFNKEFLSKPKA
The experiment in a line: Inhibition of human group 4A cPLA2 at 0.091 mol fraction by mixed micelle-based assay. The method in brief:
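Modified Dole assay, radiolabel release. Buffer: 100 mM HEPES pH 7.5, 90 μM CaCl2, 2 mM DTT, 0.1 mg/ml BSA. Percent inhibition measured with inhibitor at 0.091 mole fraction of the total substrate interface.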

In experiment [5] the target is T3, Cytosolic phospholipase A2 (Homo sapiens). The experiment in a line: Inhibition of human group 4A cPLA2 by mixed micelle-based assay. The procedure, abridged: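 Buffer: 100 mM HEPES pH 7.5, 90 μM CaCl2, 2 mM DTT, 0.1 mg/ml BSA. XI(50) is the inhibitor mole fraction in the total substrate interface that gives 50% inhibition. It was estimated for compounds giving >90% inhibition at 0.091 mole fraction.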

Experiment [6] concerns the target T2, Phospholipase A2 group V (Homo sapiens). The experiment in a line: Inhibition of human group 5 sPLA2 by mixed micelle-based assay. The method in brief:
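Modified Dole assay. XI(50) is the inhibitor mole fraction of the total interface that halves activity. It was estimated only where inhibition at 0.091 mole fraction exceeded 90%.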

On to `O=C(CCCCCCc1ccccc1)C(F)(F)C(F)(F)F`, for which the figures for the inhibition in experiment [1], in experiment [3] and in experiment [4] were 98%, 75% and 65%, respectively. In experiment [2], the XI50 came out at 0.0065.
Turning to `CCCCCCOc1ccc(CCC(=O)C(F)(F)C(F)(F)F)cc1`, the inhibition in experiment [1] is 95%; in experiment [3], 86%; in experiment [4] it was 73%. Moreover, the XI50 in experiment [2] was found to be 0.0075.
For `CCCCCCCCCCOc1ccc(CCCCC(=O)C(F)(F)F)cc1`, the inhibition amounted to 94% in experiment [1], 84% in experiment [3] and 95% in experiment [4]. For the same molecule, the XI50 in experiment [2] stood at 0.0166; in experiment [5], 0.0116.
As for `O=C(CCc1ccc(OCc2ccccc2)cc1)C(F)(F)F`, the inhibition amounted to 71% in experiment [1], 49% in experiment [3] and 88% in experiment [4].
Take `O=C(CCCCCc1ccccc1)C(F)(F)F`: the inhibition is 96% in experiment [1], 48% in experiment [3] and 62% in experiment [4]. Besides, the XI50 in experiment [2] worked out at 0.0025.
`OC(O)(C(F)(F)F)C(F)(F)CCCc1ccccc1`: the values for the inhibition in experiment [1], in experiment [3] and in experiment [4] were 49%, 59% and 27%, respectively.
`O=C(CCCCCc1ccccc1)C(F)(F)C(F)(F)F`: the inhibition worked out at 98% in experiment [1], 46% in experiment [3] and 56% in experiment [4]. The XI50 in experiment [2] amounted to 0.0065.
Consider `CCCCCCOc1ccc(CCCCC(=O)C(F)(F)F)cc1`, for which the inhibition in experiment [1] was 91%; in experiment [3], 86%; in experiment [4] it was 92%. The XI50 was 0.0169 in experiment [2] and 0.0098 in experiment [5].
On the same counts, the results for `CCCCCCCCCCCCCCCC(=O)C(F)(F)F` are 92%, 79%, 96%, 0.0195 and 0.0223.
As to `CCCCCCCCCCCCCCC(F)C(=O)C(F)(F)F` (stereo not drawn), the inhibition in experiment [1] worked out at 93%; in experiment [3], 86%; in experiment [4] it was 94%. Besides, the XI50 in experiment [2] came out at 0.0011; in experiment [6], 0.0236; in experiment [5], 0.0167.
Consider `O=C(CCCCc1ccccc1)C(F)(F)F`, for which the inhibition in experiment [1] is 96%; in experiment [3], below 25%; in experiment [4], 38%. In addition, the XI50 in experiment [2] amounted to 0.0096.
Turning to `CCCCCCCCCCCCCCCC(=O)C(F)(F)C(F)(F)F`, the inhibition was 50% in experiment [1], 43% in experiment [3] and below 25% in experiment [4].
As for `CCCCCCOc1ccc(CCC(=O)C(F)(F)F)cc1`, the inhibition in experiment [1] stood at 85%; in experiment [3], 82%; in experiment [4], 91%. Also, the figures for the XI50 in experiment [2] and in experiment [5] were 0.0328 and 0.0199, respectively.
Take `O=C(CCCCc1ccccc1)C(F)(F)C(F)(F)F`: the inhibition in experiment [1] is 98%; in experiment [3], 28%; in experiment [4], below 25%. Besides, the XI50 in experiment [2] amounted to 0.0073.
Consider `CCCCCCCCCCOc1ccc(CCC(=O)C(F)(F)F)cc1`, for which the inhibition in experiment [1] was determined as 94%; in experiment [3], 80%; in experiment [4] it was 96%. The XI50 in experiment [2] was 0.0208; in experiment [5], 0.0156.
As for `O=C(CCCCCCc1ccccc1)C(F)(F)F`, the inhibition was found to be 99% in experiment [1], 53% in experiment [3] and 68% in experiment [4]. Besides, the XI50 in experiment [2] was 0.0018.

One may read the inhibition as the drop in the measured response relative to a control, in per cent.
